Assay results from ChEMBL document CHEMBL4145647, “Aniline-Tetramic Acids from the Deep-Sea-Derived Fungus Cladosporium sphaerospermum L3P3 Cultured with the HDAC Inhibitor SAHA” (J Nat Prod, 2018).
Structures can show the parent of a compound that is named as a salt.

Tests used:
[1] = tested on: K562; experiment: Cytotoxicity against human K562 cells after 72 hrs by MTT assay; type: functional, cell-based; details: K562, 72 h
How it was run: (§1)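 Cells were checked for viability by Trypan blue counting, then plated at 8000 cells/well and exposed to test solution for 72 h. MTT reagents were then added, followed by a further 10 h incubation. Absorbance was read at 570 nm and IC50 reported in μM. Doxorubicin was the positive control.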

[2] = tested on: SH-SY5Y; experiment: Cytotoxicity against human SH-SY5Y cells after 72 hrs by SRB assay
[3] = tested on: MGC-803; experiment: Cytotoxicity against human MGC803 cells after 72 hrs by SRB assay; details: MGC-803, 72 h
[4] = tested on: PC-3; experiment: Cytotoxicity against human PC3 cells after 72 hrs by SRB assay; details: PC-3, 72 h
[5] = tested on: HCT-116; experiment: Cytotoxicity against human HCT116 cells after 72 hrs by SRB assay; details: HCT-116, 72 h
[6] = tested on: HL-60; experiment: Cytotoxicity against human HL60 cells after 72 hrs by MTT assay; type: functional, cell-based; details: HL-60, 72 h; how it was run: as §1

Row | SMILES | IC50 [1] [µM] | IC50 [2] [µM] | IC50 [3] [µM] | IC50 [4] [µM] | IC50 [5] [µM] | IC50 [6] [µM]
1 | CC(C)=C1NC(=O)C(=C(C[C@@H](C[C@H](C)O)Nc2ccccc2)Nc2ccccc2)C1=O | 6.8 | > 30 | > 30 | > 30 | > 30 | 7.8
2 | CC(C)=C1NC(=O)C(=C(C[C@H](C[C@H](C)O)Nc2ccccc2)Nc2ccccc2)C1=O | 5.9 | > 30 | > 30 | 18 | 14 | 7.5
3 | CO[C@H](CC(Nc1ccccc1)=C1C(=O)NC(=C(C)C)C1=O)C[C@H](C)O | 4.1 | 12 | 19 | 13 | 11 | 2.8
4 | CC(C)=C1NC(=O)C(=C2C=CC[C@H](C)O2)C1=O | 4.5 | 15 | 22 | 11 | 12 | 6.6
5 | CO[C@@H](CC(Nc1ccccc1)=C1C(=O)NC(=C(C)C)C1=O)C[C@H](C)O | > 30 | > 30 | > 30 | > 30 | > 30 | > 30
6 | COc1cccc2c1C(=O)c1c(O)c3c(c(O)c1C2=O)C[C@@](O)(C(=O)CO)C[C@@H]3O[C@H]1C[C@H](N)[C@H](O)[C@H](C)O1 [DOXORUBICIN HYDROCHLORIDE] | – | – | – | 1 | – | –
